Source: PubChem
TAAR1 antagonist = human TAAR1 antagonists, primary screen, Fluo-8 calcium fluorescence, CHO RD-HGA16 cells. AID 624466, 2012. 360,000 tested, 1.5% active. Trace amine-associated receptor 1 (Homo sapiens), Q96RJ0. antagonist. inhibition, % at 3 µM;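 active means inhibition above a per-plate cutoff, the mean inhibition of test compounds on that plate plus 3 SD, cut at about 49% in these data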;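 further: 0% = DMSO plus EC80 beta-PEA response and 100% = DMSO alone without agonist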
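Test system – hTAAR1-expressing CHO RD-HGA16 cells, Gα16-coupled · Also added – β-PEA at EC80 concentration, post-compound challenge · Compound – 3 µM, single point · Incubation – dye loading 75 min at 37 °C, then 30 min room temperature · Measured by – Fluo-8 intracellular calcium dye fluorescence, real-time kinetic reads · Benchmarks – vehicle and agonist controls · Replicates – singlicate, one well per test compound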
OX1R antag-1 = antagonists of human orexin 1 receptor (OX1R) | inhibition, % at 6.6 µM | OX1R-expressing cells, FRET antagonist read-out | 330,000 tested, 1.8% active; in the data active means inhibition mostly above about 38%, no sharp cut-off; inactive means mostly below about 40%;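 further: 0% = agonist challenge alone and 100% = reference antagonist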
Target sequence (O43613 whole entry, looked up): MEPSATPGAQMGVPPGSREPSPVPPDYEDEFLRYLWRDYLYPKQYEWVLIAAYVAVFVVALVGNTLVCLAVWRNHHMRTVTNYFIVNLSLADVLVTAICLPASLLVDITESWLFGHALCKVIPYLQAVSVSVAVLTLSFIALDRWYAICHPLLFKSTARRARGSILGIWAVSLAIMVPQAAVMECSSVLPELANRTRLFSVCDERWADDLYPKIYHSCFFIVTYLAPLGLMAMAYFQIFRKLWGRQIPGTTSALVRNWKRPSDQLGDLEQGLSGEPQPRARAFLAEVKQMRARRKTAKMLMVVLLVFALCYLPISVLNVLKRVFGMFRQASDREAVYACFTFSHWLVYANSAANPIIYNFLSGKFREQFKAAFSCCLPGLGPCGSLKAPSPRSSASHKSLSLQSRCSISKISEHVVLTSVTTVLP
TAAR1 ag = human TAAR1 agonists, primary screen, Fluo-8 calcium fluorescence, CHO RD-HGA16 cells; vehicle wells 0%, saturating PEA agonist 100%; activation, % at 3 µM; 360,000 tested, 0.99% active; AID 624467, 2012;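 active means activation above the mean activation of all test compounds in the run plus 3 SD, cut at about 38% in these data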
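Benchmarks: low control DMSO, high control PEA (EC100); System: CHO RD-HGA16 cells carrying human TAAR1 plus Gα16; Detection: Fluo-8 fluorescence, 5 s baseline then 140 s kinetic read; Schedule: 17-24 h plating, Fluo-8 75 min 37 °C, 30 min RT; Read-out basis: % activation from peak over basal fluorescence ratio, DMSO-to-PEA scaled.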
CHO parental Ca = ATP-evoked calcium signal inhibitors, parental CHO, primary screen, counter-screen for OX1R antagonist project, cell-based, fluorescence, Fluo-8 calcium dye | parental CHO-K1, ATP-induced calcium, Fluo-8 fluorescence | inhibition, % at 5.6 µM | 330,000 tested, 0.63% active;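 active means inhibition above that plate's mean sample inhibition plus 3 SD, cut at about 26% in these data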;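 further: 0% = ATP-challenged DMSO wells and 100% = DMSO wells without ATP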
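test system = CHO parental line | reagent = ATP stimulus | measured by = intracellular calcium via Fluo-8 no-wash fluorescent dye | control set = ATP and no-ATP DMSO wells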
OX1R antag-2 = OX1R (HCRTR1) antagonists, primary screen, fluorescence, CHO/OX1R cells, Fluo-8 calcium, orexin A; Fluo-8 calcium fluorescence; inhibition, % at 5 µM; 330,000 tested, 0.43% active; AID 434989, 2010;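 active means inhibition above its plate's threshold, mean inhibition of all tested compounds on the plate plus 3 SD, cut at about 37% in these data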;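 further: 0% = orexin A challenge wells and 100% = SB-334867-A antagonist wells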
GPR7 antagonist = GPR7 receptor antagonists, primary screen, cell-based, fluorescence, single concentration; Neuropeptides B/W receptor type 1 (Homo sapiens), P48145; GPR7-expressing cells, fluorescence antagonist assay; inhibition, % at 4.4 µM; 290,000 tested, 1.1% active; in the data active means inhibition above about 16%, passing the limit was not always enough;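 further: cells stimulated with the agonist NPW; 0% = agonist with vehicle and 100% = vehicle without agonist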
Target sequence (P48145 whole entry, looked up): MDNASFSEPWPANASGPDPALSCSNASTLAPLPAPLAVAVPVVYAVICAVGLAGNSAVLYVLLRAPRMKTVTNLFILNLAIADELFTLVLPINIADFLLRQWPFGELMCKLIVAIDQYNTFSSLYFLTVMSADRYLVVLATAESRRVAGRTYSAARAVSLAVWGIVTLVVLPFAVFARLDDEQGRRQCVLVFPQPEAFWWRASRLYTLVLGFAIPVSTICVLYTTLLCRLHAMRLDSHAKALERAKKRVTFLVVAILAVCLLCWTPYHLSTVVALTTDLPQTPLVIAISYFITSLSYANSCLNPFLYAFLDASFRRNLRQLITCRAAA
* marks the source's active call; other numbers are inactive results; nt = no result shown. Shown are actives, neighbours in structure and some others; about 4.5% of the full set was active somewhere.

SMILES | TAAR1 antagonist | OX1R antag-1 | TAAR1 ag | CHO parental Ca | OX1R antag-2 | GPR7 antagonist
COc1ccc(NC(=O)Nc2cccc3c2O[C@H](CN(C)C(=O)Nc2ccc(OC)cc2)[C@@H](C)CN([C@H](C)CO)C3=O)cc1 | 55.7* | 8.6 | 17.3 | -5.5 | -12.4 | nt
CCCc1nc2c(C)cc(Br)cn2c1Cc1cccc(Cl)c1 | 7.6 | nt | 1.1 | nt | nt | nt
C[C@H](O)[C@@H]1C(=O)N2CCc3c([nH]c4c(-c5ccccc5)cccc34)[C@@H]2C[C@@H]1N(C)C(=O)c1ccccc1F | 18.0 | nt | 9.6 | nt | nt | nt
CCC(/C=C1\Oc2ccc(OC)cc2N1C)=C\c1sc2ccccc2[n+]1CCCS(=O)(=O)[O-] | -4.3 | nt | 4.3 | nt | nt | nt
c1ccc(N=C2SCCCS2)cc1 | -23.7 | nt | 0.4 | nt | nt | nt
CC[C@H](C)[C@@H]1NC(=O)c2cc([N+](=O)[O-])cc(I)c2SC[C@@H](C(N)=O)NC(=O)[C@H](CCCCN)NC1=O | -1.1 | 60.9* | 7.0 | -8.1 | 0.5 | -2.9
COC(=O)[C@]12CCCCC=C1N(Cc1cccc3ccccc13)C(=O)[C@H](CC(=O)NCCC(C)C)C2 | 61.6* | nt | 9.4 | nt | nt | nt
COc1cc(CN2C(=O)C(CCc3ccccc3)ON=C2c2cnccn2)cc(OC)c1 (centres undefined) | 50.5* | nt | 2.1 | nt | nt | nt
CCCCCCCCCCCCCCCC[N+](C)(C)CC | 79.4* | 13.9 | 31.7 | 29.4 | 32.7 | nt
COCCOC(=O)c1c(C)n(C)c2ccc(OC(=O)c3ccco3)cc12 | 6.1 | 6.8 | 5.3 | -19.9 | -28.3 | 4.3
Cc1ccc(CN(c2ccc(C(=O)NCc3ccccn3)cc2)S(C)(=O)=O)cc1 | 16.6 | 19.7 | 37.5* | -6.6 | -5.7 | 5.3
COC(=O)c1ccc(CSc2nc3c(cnn3-c3ccccc3)c(=O)[nH]2)o1 | -4.6 | 54.6* | 4.2 | -15.8 | 11.1 | -19.5
Cc1ccc(S(=O)(=O)N2C[C@H]3C(=O)C[C@@H]4C(=O)N(c5ccccc5)C(=O)[C@@H]4[C@@H]3C[C@H]2c2cccc(Cl)c2)cc1 | 59.9* | nt | 9.6 | nt | nt | nt
COc1ccc(C(=O)NCC(=O)NCC(=O)OCc2ccc(Cl)cc2)cc1 | -20.4 | -3.9 | -0.9 | -23.0 | -23.2 | 10.5
CCOc1cc(S(=O)(=O)NCc2ccncc2)ccc1Cl | 19.9 | 26.0 | 3.1 | 38.0* | 14.4 | 9.3
CC1(C(=O)Nc2ccc3nc[nH]c3c2)CCN1C(=O)c1ccccc1CCc1ccccc1 (centres undefined) | 29.6 | nt | 8.6 | nt | nt | nt
CN1CCN(C(=O)c2cc3c(c(-c4cccc(-c5cc6ccccc6o5)c4)n2)[C@H](CCO)N(S(=O)C(C)(C)C)C3)CC1 (some centres undefined) | 50.4* | nt | 20.7 | nt | nt | nt
CC(=O)c1ccc(N2CCN(C(=O)Cc3n[nH]c(=O)c4ccccc34)CC2)cc1 | -22.6 | 6.1 | 0.1 | -3.1 | -0.2 | 0.6
O=C1CCC(C(=O)Nc2ccc(Cl)cc2)N1 (centres undefined) | 5.0 | 1.4 | 7.4 | -7.8 | -18.7 | -12.6
CCCCC(O)(CCCC)C(=O)N/N=C(\C)c1ccc(Cl)cc1 | -30.5 | 8.3 | -1.8 | -22.8 | -4.7 | 20.5*
CCC(C)C(NC(=O)C(Cc1ccc(O)cc1)NC(=O)OCc1ccccc1)C(=O)OC (centres undefined) | -24.4 | nt | 1.8 | nt | nt | nt
CC(C)c1ccc(NC(=O)N2CCc3ccccc3C2)cc1 | -1.3 | 9.3 | 23.4 | -14.2 | -31.4 | 41.2*
COc1ccc(Cc2nnc(NC(=O)C3CCN(C(=O)c4ccco4)CC3)s2)cc1 | -2.4 | 16.4 | 2.3 | -19.1 | -36.3 | 10.1
C=C(C(=O)c1ccccc1)C(c1ccccc1)C(C)C(=O)c1ccccc1 (centres undefined) | 0.0 | 16.0 | 0.6 | 41.5* | -22.5 | -16.0
N#Cc1cc([N+](=O)[O-])ccc1NC(=O)COC(=O)C1CCC(=O)N1 (centres undefined) | 3.6 | 42.5* | 0.1 | -5.0 | -13.7 | nt
SMILES | TAAR1 antagonist | OX1R antag-1 | TAAR1 ag | CHO parental Ca | OX1R antag-2 | GPR7 antagonist
COc1ccc(CCN2C(=O)C(Oc3ccccc3C)C2c2ccc3c(c2)OCO3)cc1OC (centres undefined) | 54.7* | 24.0 | 6.7 | 2.1 | -24.7 | 20.3
Cc1ccccc1OCCOc1cccc(/C=N/NC(=O)Cc2nnc(N)s2)c1 | 48.9* | 61.7 | 14.2 | 53.5* | 47.7* | 22.4
COc1ccccc1-c1cccc2[nH]c3c(c12)CCN1C(=O)[C@H]2[C@H](C)ON(C)[C@H]2C[C@@H]31 | -23.7 | nt | 5.8 | nt | nt | nt
CC1(C(=O)NS(=O)(=O)C2CC2)CCCN(C(=O)/C=C/c2ccccc2)C1 (centres undefined) | -2.9 | nt | 2.7 | nt | nt | nt
COC(=O)[C@]12CCCCC=C1N(CCc1ccc(OC)c(OC)c1)C(=O)[C@H](CC(=O)NCC1CCCCC1)C2 | 34.0 | nt | 6.2 | nt | nt | nt
CC1CCCN(S(=O)(=O)c2cccc(C(=O)NCCCN3CCCC3=O)c2)C1 (centres undefined) | -3.4 | nt | 2.5 | nt | nt | nt
O=C(Cc1ccc(Cl)cc1)NC1CCCCCC1 | -12.6 | 15.0 | 2.0 | -9.3 | -8.8 | -5.2
Cc1ccc(NC(=O)COC(=O)Cn2cnc3ccccc32)c([N+](=O)[O-])c1 | -8.2 | 74.3* | 3.8 | 38.3* | 20.2 | -12.9
O=C(O)c1ccc(S(=O)(=O)c2ccc([N+](=O)[O-])cc2[N+](=O)[O-])cc1 | -2.5 | 56.8* | 2.2 | 1.1 | -7.1 | 4.3
CCc1ccc(NC(=O)C2CCN(S(=O)(=O)c3ccc4c(c3)CC(C)N4C(C)=O)CC2)cc1 (centres undefined) | 50.2* | 18.8 | 11.1 | 35.9* | -15.4 | 20.9*
CO/N=C/c1ccc(N2CCN(C(=O)c3cccc(C(F)(F)F)c3)CC2)c([N+](=O)[O-])c1 | 54.1* | 15.0 | 21.9 | 11.6 | 5.7 | 6.5
Cc1sc2ncnc(NCC(C)(C)N3CCOCC3)c2c1C | 9.4 | 82.1* | 6.0 | 32.0 | 30.9 | -8.3
CCOC(=O)C1=CCN(S(C)(=O)=O)C1c1ccc(Cl)cc1 (centres undefined) | -12.9 | nt | 3.7 | nt | nt | nt
CCc1cc2cccc(C)c2nc1SCC(=O)c1ccc(NC(C)=O)cc1 | -11.8 | 52.6* | 11.3 | -13.6 | 33.6 | 3.4
COc1ccc(C(=O)Nc2ccc(N3CCCC3)cc2)cc1 | -8.7 | 29.5 | -0.1 | -5.4 | -2.2 | -3.6
O=C(N/N=C\c1cn[nH]c1-c1ccccc1)c1ccc([N+](=O)[O-])cc1 | -2.9 | 35.5 | 1.9 | -14.0 | -9.5 | 6.9
O=C1c2ccccc2C(=O)N1Cc1cc(-c2ccc(Cl)cc2)no1 | 49.3* | 4.7 | 9.1 | -5.9 | -10.4 | -6.5
CC1(C(=O)NS(=O)(=O)c2ccccc2Cl)CCN1C(=O)CC1CCCC1 (centres undefined) | -22.1 | nt | 1.2 | nt | nt | nt
COC(=O)c1c(C)[nH]c(C)c1C(=O)c1ccccc1Cc1ccccc1 | -0.3 | 46.8* | 13.4 | -11.9 | -10.1 | nt
